Assay: Toxicity liver stage against HepG2, at 10uM
Assay type: cell-based
Parameters: test concentration 10 uM, cell line HepG2-A16-CD81EGFP
Conditions: human, HepG2-A16-CD81EGFP cells; read-out: INHIBITION
Summary of the method: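 Uninfected HepG2-A16-CD81EGFP cells, 3 × 10^3 per well, 1536-well, plated on prespotted compound at 10 μM final, parasite-free screening media added to match infected plates; puromycin 10 μM positive, DMSO 0.5% negative; run in parallel with 48 h PbLuc assay at 37 °C, 5% CO2; viability by CellTiter-Glo luminescence, normalized to controls.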

Compound	cytotoxicity at 10 µM [%]
COCCn1ccc2ccc(C(=O)N3CCN(C(C)=O)CC3)cc21	-8.6
CC(C)CS(=O)(=O)Nc1ccc2c(c1)OCC(C)(C)C(=O)N2C	-0.123
COCC(C)NC(=O)c1nnn(-c2ccc(Br)cc2)n1 (stereo not drawn)	-0.712
CCOC(=O)C1CN(S(C)(=O)=O)Cc2ncn(CC)c21 (stereo not drawn)	6.74
Cc1noc([C@]23COC[C@H]2CN(S(C)(=O)=O)C3)n1	10.4
Cc1cncc(C(=O)N2CCc3ncc(Cn4cccn4)n3CC2)c1	14.3
O=C(NC1CC1)N1CCOCC2(C1)CN(c1ccccc1)C(=O)CO2 (stereo not drawn)	-1.37
CC1=N[C@@]2(CC[C@@H]3CN(C(=O)NCC(C)C)C[C@@H]32)C(=O)N1CC(C)C	2.68
NC(=O)C1CCN(C(=O)CCn2ccc3ccc(Br)cc32)CC1	-5.85
CCc1cc(C(F)(F)F)n2nc(C3CCCN3C(=O)COC)cc2n1 (stereo not drawn)	3.01
CN1C(=O)CO[C@H]2CCN(C(=O)Cc3ccc4c(c3)CCCC4)CC[C@@H]21	4.45
CC(NC(=O)c1cc(C(C)C)[nH]n1)C(=O)Nc1ccccc1 (stereo not drawn)	10.8
Cc1cccc(CS(=O)(=O)Cc2ccn(C)c(=O)c2)c1	2.29
CCS(=O)(=O)NC1CCCN(c2cc(C)ccc2F)C1=O (stereo not drawn)	3.07
CCC1CCCCN1S(=O)(=O)c1c(C)noc1C (stereo not drawn)	-9.35
Cc1c(F)cccc1S(=O)(=O)Nc1noc(C(C)C)n1	7.21
CC(=O)NCc1ccc(S(=O)(=O)NC(=O)c2ccc3c(c2)COC3)s1	-1.8
Cc1nn(C)c2ncc(NC(=O)N(C)Cc3cc(Cl)cn3C)cc12	2.73
CCC(C)C(=O)N(CC(=O)OC)c1cccc(C)n1 (stereo not drawn)	-4.31
CC(Cn1cccn1)NC(=O)CCc1nc(C(C)(C)C)no1 (stereo not drawn)	14.5
O=C(COc1ccc2c(c1)OCC2O)NCc1ccco1 (stereo not drawn)	0.878
CC(Oc1cccc(Cl)c1)C(=O)Nc1cnn(CC(=O)NC2CC2)c1 (stereo not drawn)	1.73

Compound	cytotoxicity at 10 µM [%]
CC(CO)NC(=O)Nc1ccc(Cl)cc1OCC(F)(F)F (stereo not drawn)	5.32
CCOc1ccc(NC(=O)NCCS(=O)(=O)CC)cc1C	-3
COc1ccccc1N1CCCC(NC(=O)Nc2cccnc2)C1 (stereo not drawn)	9.86
CCOCCc1nc(-c2cnn3c(C)cc(C)nc23)no1	3.53
CC(SCC(=O)NCCC#N)c1ccc(Cl)cc1 (stereo not drawn)	10.6
O=C1CC(N(C(=O)c2ccc(Oc3ccccc3)cc2)C2CC2)C(=O)N1 (stereo not drawn)	-2.94
CN(CCCNS(=O)(=O)N1CCC2(CC1)OCCO2)c1ccccc1	9.13
COc1c(CNCc2ccccc2CN2CCOCC2)c(C)nn1C	-0.686
Cn1nnc(C2(NC(=O)c3ccccc3)CCCC2)n1	-10.5
Cc1cc(C(=O)N(CCN(C)C)Cc2ccc(Cl)cc2)no1	0.242
Cc1cnc(NC(=O)NC(CCO)c2cccs2)s1 (stereo not drawn)	5.53
Cc1cccc(OCCC(=O)N(C)CC(C)C#N)c1C (stereo not drawn)	-0.555
COc1cc(C(=O)N(C)Cc2nccn2CC(F)(F)F)ccc1C	-4.24
Cc1cc(C(=O)CN(Cc2cccnc2)CC2CCCO2)c(C)[nH]1 (stereo not drawn)	-1.26
CC(NCCN1CCN(C(=O)C2CCCC2)CC1)c1ccccn1 (stereo not drawn)	-2.17
O=C(NS(=O)(=O)c1ccc2c(c1)CCC2)C1COCCO1 (stereo not drawn)	10.4
N#Cc1ccsc1C(=O)N1CCCCC1Cn1cccn1 (stereo not drawn)	3.36
CCC1c2ccccc2CCN1C(=O)c1ccnc(C(=O)OC)c1 (stereo not drawn)	-2.72
Fc1cccc(NCc2ncc[nH]2)c1	-9.16
Cc1nc(CNC(=O)CCN2CCN(c3ccccc3)CC2)oc1C	-4.04
CCNC(=O)N(Cc1ccoc1)C1CCCCC1	-0.986
Cc1cc(C(=O)N2CCN(c3ccncc3Cl)CC2)n(C)n1	-9.1

Compound	cytotoxicity at 10 µM [%]
COc1ncccc1CNC(=O)C1CC(=O)N(C)C1 (stereo not drawn)	-14.6
CC(C)(C)NC(=O)NC(=O)CNc1c(F)cccc1N1CCCC1	12.2
Cc1ccc(C)c2c(C)c(C(=O)NCCC(=O)N3CCOCC3)oc12	1.04
CC(C)C(=O)N1CCCN(C(=O)NC2CCc3ccccc3C2)CC1 (stereo not drawn)	-7.33
CC(C)N(C)CCNC(=O)NCc1ccccc1-n1cccn1	-7.57
CC(C)c1noc(CS(=O)(=O)CC(=O)NCc2ccccc2)n1	-10.5
CCOC[C@@]12CCC[C@@H]1CN(C(=O)COc1ccccc1OC)C2	-106
Cc1ccc(C(=O)N2C[C@@H](N3CCN(C)CC3)[C@H]3OCCC[C@H]32)cn1	-113
Cc1nnc([C@@]23CCO[C@@H]2CCN(Cc2scnc2C)C3)o1	-111
CC(C)NC(=O)c1ccc2nnc(C3CCN(S(C)(=O)=O)C3)n2c1 (stereo not drawn)	3.5
Cc1ccc(C(=O)N2C[C@@H](OCc3cccnc3)[C@H]3OCCC[C@H]32)o1	4.74
O=S1(=O)C[C@@H]2[C@H](C1)N(Cc1ncc[nH]1)CCN2C/C=C/c1ccccc1	11.2
CCn1nc(C)c(C(C)NC(=O)c2cnc(N(C)C)nc2C)c1C (stereo not drawn)	5.19
CC(C(=O)N1CCn2cncc2C1)N1C[C@@H](C)O[C@@H](C)C1 (stereo partly drawn)	3.13
CCc1nc(C)c(C(=O)N(C)Cc2cnc3ccccn23)o1	-1.94
Cc1cc(C)n(Cc2cc(C(=O)N3CCCC3c3nccs3)n[nH]2)n1 (stereo not drawn)	-5.08
O=C1NCCN(Cc2ccoc2)C1CC(=O)N1CCc2sccc2C1 (stereo not drawn)	-3.45
CCCS(=O)(=O)N1CCC2(CCC(=O)N(CCc3cccnc3)C2)CC1	-4.92
Cc1ncsc1CCN(C)Cc1cc2n(n1)CCN(Cc1ncc[nH]1)C2	-22.2
CCC(=O)Nc1ccc(OCC(=O)N(C)C(C)c2ccon2)cc1 (stereo not drawn)	5.22
CN(CCCc1cnn(C)c1)C(=O)Nc1cccc(C#N)c1	-0.828
Cc1nnsc1C(=O)N(C)Cc1nc(-c2ccccn2)no1	1.89

Compound	cytotoxicity at 10 µM [%]
COC(=O)c1cc(OCC2CCC2)cc(C(=O)N[C@H]2CCCC[C@@H]2O)c1	-2.94
CC(C)(C)c1ncc(C(=O)N2CCC(N3CCSCC3)CC2)c(O)n1	0.382
CN1CCC(N2CCCC(C(=O)N3Cc4ccccc4C3)C2)CC1 (stereo not drawn)	5.19
Cc1[nH]c(=O)[nH]c(=O)c1CC(=O)N1CCC(Oc2ccc(F)cc2)CC1	4.42
CC(=O)NCc1cc2n(n1)CCN(Cc1cccc(Cl)c1F)C2	7.65
CC(O)c1cn(C2CCN(C(=O)C3(C)CCCCC3)CC2)nn1 (stereo not drawn)	-7.11
CCNC(=O)N1CCC(Cc2cccc(C(N)=O)c2)C1 (stereo not drawn)	2.92
COCC1CCN(S(=O)(=O)c2ccc(C(=O)NCC(F)F)cc2)C1 (stereo not drawn)	6.95
c1cc(-c2cn[nH]c2)ccc1CN1CCCCC1	1.58
OCCC1CN(c2ncnc3[nH]cnc23)CCN1Cc1ccccc1F (stereo not drawn)	17
CC(O)C(=O)N1CCC(c2nccn2Cc2cscn2)CC1 (stereo not drawn)	0.557
CCc1c(C)nc(C)nc1N1C[C@@H](CN(CC)CCO)[C@@H](CO)C1	1.5
CCC1CN(C(=O)c2cccc(O)c2)CCC(=O)N1Cc1ccccc1 (stereo not drawn)	6.78
O=C(CC1CCc2ccccc21)NC1(C(=O)O)CCCC1 (stereo not drawn)	-11.9
COC1CCN(C(=O)Cn2cccc(C(F)(F)F)c2=O)C1 (stereo not drawn)	2.23
O=C(O)[C@]12CCCN(Cc3nccs3)[C@@H]1CCN(c1cnccn1)C2	-0.911
Cn1cc(Cl)c(CN2CCn3nc(C(=O)Nc4ccccc4)cc3C2)n1	-2.8
CCC(CO)N(Cc1ccco1)C(=O)c1cccc(C)c1O (stereo not drawn)	0.126
CCn1nc(CNC(=O)C2CCCN(C(=O)COC)C2)c2ccccc21 (stereo not drawn)	-1.29
CC(C)N1CCC(CC(=O)NCCc2cc(O)ncn2)CC1	6.36
Cc1nccnc1N1Cc2cnc(CC(C)C)nc2C1	1.81
CCc1c(C)nn(C)c1NC(=O)N1CCCOC(Cn2cccn2)C1 (stereo not drawn)	-8.14

Compound	cytotoxicity at 10 µM [%]
O=C(NCCCNc1ccc(C(F)(F)F)cn1)c1ccccc1	-6.07
COc1ccc(OC)c(C(O)CNC(=O)Nc2cc(C)nn2C)c1 (stereo not drawn)	-9.86
CC(=O)N1CCCCCC1C1CCN(c2ncccc2C#N)CC1 (stereo not drawn)	-7.13
Cc1nn(C)c(C)c1CC(=O)N1CCCN(c2cccnn2)CC1	-2.1
Cc1nc(C)n(CC2CN(Cc3cccc(C#N)c3)CCO2)n1 (stereo not drawn)	-10.3
O=C(NCc1csc(Br)c1)c1ccc(=O)[nH]n1	1.66
COCCOc1ccc(NC(=O)N2CCCC2c2ccncc2)cn1 (stereo not drawn)	-3.49
Cc1nc2ccccc2nc1CN(C)CC1CCCN1c1cccnn1 (stereo not drawn)	7.17
COc1cc(CN(C)[C@@H]2COC[C@H]2c2ccc(F)cc2)cc(OC)c1	7.67
COc1cc(CNCc2ccco2)ccc1OCCO	3.35
c1coc(CN2CCc3nnc(COc4cncnc4)n3CC2)c1	4.15
COCCNC(=O)[C@H]1C[C@@H]2CCN(c3ccccc3)C[C@H]2O1	2.78
c1cnc(NCc2nnn3c2CN(CC2CC2)CCC3)nc1	-0.536
CS(=O)(=O)N1CCO[C@@H]2CN(Cc3ccc(F)cc3)CC[C@@H]2C1	6.86
CC(C)c1nc(-c2cc(C(=O)N3CCN(C)CC3)c3ccccn23)cs1	5.77
Cc1nc(CN2CC[C@@H](OCC3CC3)[C@@H]2Cc2cccnc2)cs1	-4.38
COc1ccc(F)cc1C(=O)N1C[C@@H]2CC[C@H]1CN(c1ncccn1)C2	4.24
N#Cc1ccc(C(=O)O)nc1C=Cc1cccc(Cl)c1	13
Cc1nc[nH]c1CN1C[C@H]2CC[C@@H](C1)N(C(=O)c1cnn(C)c1)C2	2.42
CC(C)=CCN1C[C@@H]2CC[C@H]1CN(C(=O)c1ccc3nc[nH]c3c1)C2	-1.31

Source: ChEMBL document CHEMBL4513216, “Probing the Open Global Health Chemical Diversity Library for Multistage-Active Starting Points for Next-Generation Antimalarials” (ACS Infect Dis, 2020)
